The values that follow come from ChEMBL document CHEMBL2203234, “Optimisation of imidazole compounds as selective TAAR1 agonists: discovery of RO5073012” (Bioorg Med Chem Lett, 2012).

In brackets after ≈: the same amount, converted by molar mass.

In data set [1] the target is Trace amine-associated receptor 1 (Rattus norvegicus, UniProt Q923Y9). Nature of the data set: Agonist activity at rat TAAR1 receptor expressed in HEK293 cells after 30 mins. The data set is classed as functional, cell-based.
The target in data set [2] is Trace amine-associated receptor 1 (Mus musculus, UniProt Q923Y8). Put plainly: Agonist activity at mouse TAAR1 receptor expressed in HEK293 cells after 30 mins. Type of data set: functional, cell-based.
The target of data set [3] is Trace amine-associated receptor 1 (Mus musculus) (UniProt Q923Y8). Nature of the data set: Agonist activity at mouse TAAR1 receptor expressed in HEK293 cells after 30 mins relative to control. The data set is classed as functional, cell-based.
Data set [4] concerns the target Trace amine-associated receptor 1 (Rattus norvegicus) (UniProt Q923Y9). Put plainly: Agonist activity at rat TAAR1 receptor expressed in HEK293 cells after 30 mins relative to control. The data set is classed as functional, cell-based.
The subject of a further data set is CHL. Nature of the data set: Selectivity ratio of Ki for human adrenergic alpha2A receptor expressed in CHL cells to Ki for human TAAR1 receptor. The data set is classed as cell-based.
Data set [5] addresses T1, Trace amine-associated receptor 1 (Homo sapiens, UniProt Q96RJ0).
T1 sequence (Q96RJ0 whole entry): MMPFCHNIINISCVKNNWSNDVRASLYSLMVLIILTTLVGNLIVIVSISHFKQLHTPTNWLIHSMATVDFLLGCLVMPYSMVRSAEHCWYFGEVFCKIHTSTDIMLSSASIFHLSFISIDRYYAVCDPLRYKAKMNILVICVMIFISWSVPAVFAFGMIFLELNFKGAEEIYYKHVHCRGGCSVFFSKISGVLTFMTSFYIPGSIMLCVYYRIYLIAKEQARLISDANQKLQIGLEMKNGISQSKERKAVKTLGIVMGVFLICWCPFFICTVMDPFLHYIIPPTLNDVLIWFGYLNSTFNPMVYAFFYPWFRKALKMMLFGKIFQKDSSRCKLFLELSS
Nature of the data set: Displacement of (S)-4-(2,4-difluorophenyl-3-tritio) -4,5-dihydro-2-oxazolamine from human TAAR1 receptor expressed in HEK293 cells after 90 mins by beta counting analysis. Type of data set: cell-based.

Data set [6] is described as follows: Cmax in mouse at 10 mg/kg, po. The conditions noted are these: in vivo. Also noted: dose 10 mg/kg, route oral. The data set is classed as ADME, organism-based.
Data set [7] deals with Liver microsomes. Nature of the data set: Intrinsic clearance in rat liver microsomes assessed per mg protein. The data set is classed as ADME, Microsome. Background: Liver microsomes are a subcellular fraction often used to study metabolism.
The nature of data set [8]: Half life in rat at 3.8 mg/kg, po. The data set is classed as ADME, organism-based. Also noted: dose 3.8 mg/kg, route oral. The settings on record: in vivo.
Data set [9] is described as follows: Clearance in rat at 4.8 mg/kg, iv. The data set is classed as ADME, organism-based. Further details: dose 4.8 mg/kg, route intravenous. The conditions noted are these: in vivo.
Data set [10] can be described thus: Half life in mouse at 10 mg/kg, po. The data set is classed as ADME, organism-based. Also noted: dose 10 mg/kg, route oral. The conditions noted are these: in vivo.
Data set [11] in a line: Volume of distribution at steady state in rat at 4.8 mg/kg, iv. The data set is classed as ADME, organism-based. Further details: dose 4.8 mg/kg, route intravenous. The conditions noted are these: in vivo, read-out: Vdss.
The nature of data set [12]: Lipophilicity, log D of the compound. Type of data set: physicochemical. The conditions noted are these: octanol/water. A digest of the protocol: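 Distribution coefficient (logD) measured at pH 7.4.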
Data set [13] in a line: Fraction unbound in mouse plasma. Type of data set: ADME, cell-free.
The nature of data set [14]: Oral bioavailability in mouse at 10 mg/kg. Type of data set: ADME, organism-based. The settings on record: in vivo.
A short description of data set [15]: Thermodynamic solubility of the compound at pH 6.5. Type of data set: physicochemical. The settings on record: buffer, read-out: Therm_solubility. An outline of the steps:
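Thermodynamic solubility determined using solid material, with the final pH being 6.5; value expressed in µg/ml.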

A short description of data set [16]: Clearance in mouse at 5 mg/kg, iv. The data set is classed as ADME, organism-based. Also noted: dose 5 mg/kg, route intravenous. The settings on record: in vivo.
Data set [17] in a line: Dissociation constant, pKa of the compound. The data set is classed as physicochemical.
Data set [18] can be described thus: Permeability of the compound by PAMPA assay. Type of data set: ADME. The conditions noted are these: read-out: permeability.
Data set [19] can be described thus: Ratio of drug level in brain to plasma in mouse at 5 mg/kg, iv. Type of data set: ADME, organism-based. Further details: dose 5 mg/kg, route intravenous. The conditions noted are these: brain and plasma, read-out: BPR.
Data set [20] can be described thus: Cmax in rat at 3.8 mg/kg, po. Type of data set: ADME, organism-based. The conditions noted are these: in vivo. Also noted: dose 3.8 mg/kg, route oral.
A short description of data set [21]: Volume of distribution at steady state in mouse at 5 mg/kg, iv. The data set is classed as ADME, organism-based. Also noted: dose 5 mg/kg, route intravenous. The settings on record: in vivo, read-out: Vdss.
The subject of another data set is Rattus norvegicus. Put plainly: Inhibition of cocaine-induced hyperlocomotion in po dosed Wistar rat assessed as reduction in locomotor activity after 30 mins. Type of data set: functional, organism-based. An outline of the steps:
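Rats were pretreated orally with several doses of test compound. Hyperlocomotion was then induced with cocaine at 20 mg/kg i.p., and the reduction in locomotor activity was recorded.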

The subject of the next data set is Liver. Put plainly: Intrinsic clearance in mouse liver microsomes assessed per mg protein. The data set is classed as ADME, Microsome.
Data set [22] relates to Liver microsomes. Put plainly: Intrinsic clearance in human liver microsomes assessed per mg protein. Type of data set: ADME, Microsome.
A short description of data set [23]: Ratio of drug level in brain to plasma in rat at 4.8 mg/kg, iv. Type of data set: ADME, organism-based. The conditions noted are these: brain and plasma, read-out: BPR. Also noted: dose 4.8 mg/kg, route intravenous.
Data set [24] is described as follows: Oral bioavailability in rat at 3.8 mg/kg. The conditions noted are these: in vivo. The data set is classed as ADME, organism-based.
The nature of data set [25]: Fraction unbound in rat plasma. The data set is classed as ADME, cell-free.

Trace amine-associated receptor 1 (Rattus norvegicus), sequence (Q923Y9 whole entry): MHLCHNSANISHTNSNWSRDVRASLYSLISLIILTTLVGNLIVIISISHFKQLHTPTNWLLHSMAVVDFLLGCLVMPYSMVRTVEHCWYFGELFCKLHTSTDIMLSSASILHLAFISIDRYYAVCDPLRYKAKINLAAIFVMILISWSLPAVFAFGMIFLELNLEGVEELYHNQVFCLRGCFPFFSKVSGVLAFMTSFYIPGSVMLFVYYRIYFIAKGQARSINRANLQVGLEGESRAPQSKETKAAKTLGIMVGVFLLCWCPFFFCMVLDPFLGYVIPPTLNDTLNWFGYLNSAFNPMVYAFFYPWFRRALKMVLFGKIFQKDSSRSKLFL
Trace amine-associated receptor 1 (Rattus norvegicus, UniProt Q923Y9), sequence (Q923Y9 whole entry): as above
Trace amine-associated receptor 1 (Mus musculus, UniProt Q923Y8), sequence (Q923Y8 whole entry): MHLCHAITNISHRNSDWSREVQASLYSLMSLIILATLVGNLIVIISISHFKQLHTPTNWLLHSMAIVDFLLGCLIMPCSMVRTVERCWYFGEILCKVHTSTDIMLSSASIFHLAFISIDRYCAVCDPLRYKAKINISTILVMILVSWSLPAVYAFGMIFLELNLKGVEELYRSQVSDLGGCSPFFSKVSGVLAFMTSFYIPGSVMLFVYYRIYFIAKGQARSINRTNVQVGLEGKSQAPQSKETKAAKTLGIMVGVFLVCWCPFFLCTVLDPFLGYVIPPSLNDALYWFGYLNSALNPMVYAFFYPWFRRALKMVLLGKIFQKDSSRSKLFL
Trace amine-associated receptor 1 (Mus musculus), sequence (Q923Y8 whole entry): as above

For `CC(C)N(Cc1cnc[nH]1)c1cccc(Cl)c1`, the 50% effective concentration (EC50) in data set [1] stood at 0.027 µM; in data set [2] it was 0.01 µM. For the same molecule, the maximal effect (Emax) is 50% in data set [3] and 22% in [4].

`COc1cccc(N(Cc2cnc[nH]2)C(C)C)n1` registered an EC50 in [1] of 0.025 µM. Also, the figures for the Emax in [3] and in [4] were 35% and 18%, respectively.

In the case of `CN(Cc1ncc[nH]1)c1ccccc1`, the Ratio Ki in the data set on CHL was found to be 0.2. Also, in [5], the Ki is 1.27 µM.

As for `CC(C)N(Cc1cnc[nH]1)c1ccccc1`, the EC50 came out at 0.0073 µM in data set [1] and 0.028 µM in data set [2]. The figures for the Emax in data set [3] and in data set [4] were 45% and 34%, respectively.

For the molecule `c1ccc(CC2=NCCN2)cc1` [TOLAZOLINE], in the data set with CHL, the Ratio Ki stood at 0.06. In data set [5], this molecule displayed a Ki of 1.64 µM.

As to `c1ccc2c(c1)CCCN2Cc1cnc[nH]1`, the Ki in [5] turned out to be 0.012 µM.

As for `COc1cccc(N(Cc2cnc[nH]2)C(C)C)c1`, the EC50 in [1] came to 0.061 µM; in data set [2], 0.072 µM. The Emax in [3] was 55%; in data set [4], 25%.

As for `CC(C)N(Cc1cnc[nH]1)c1cc(Cl)cc(Cl)c1`, the Ratio Ki in the data set with CHL came out at 37. Further, in [5], the affinity, expressed as Ki, was 0.004 µM.

Consider `FC(F)(F)c1cccc(C(F)(F)F)c1Cc1ncc[nH]1`, for which the Ki in data set [5] is 13.3 µM. In other words, the double-digit micromolar range.

On to `CC(C)N(Cc1ncc[nH]1)c1cccc(Cl)c1`, for which the EC50 in data set [1] came to 0.4 µM; in data set [2], 0.5 µM. Moreover, the Emax worked out at 54% in data set [3] and 60% in [4].

With `Clc1cccc(Cl)c1Cc1ncc[nH]1`, the Ratio Ki with CHL was 0.7. Moreover, in data set [5], the Ki worked out at 1.39 µM.

Turning to `c1ccc(NCc2ncc[nH]2)cc1`, the Ratio Ki in the data set on CHL was 0.2. The molecule also displayed a Ki in data set [5] of 4.25 µM.

With `c1ccc2c(c1)CCCN2Cc1c[nH]cn1`, the Ratio Ki in the data set on CHL worked out at 4.

Consider `CC(C)N(Cc1cnc[nH]1)c1ccc(Cl)cc1`, for which it took 0.025 µM to reach a half-maximal effect in data set [1] (EC50). Also, the Cmax in [6] turned out to be 1740 ng/mL; in data set [20] it was 519 ng/mL. Moreover, the CLint in the data set with Liver microsomes [7] was determined as 70 µL/min/mg; in the data set on Liver, 17.5 µL/min/mg; in the data set with Liver microsomes [22], 18 µL/min/mg. Also, the half-life in data set [8] is 1 h; in [10] it was 1.8 h. The clearance was 40 mL/min/kg in data set [9] and 24 mL/min/kg in [16]. In addition, the Vd was 4.1 L/kg in data set [11] and 2 L/kg in data set [21]. Besides, the logD in data set [12] was 3.3. Also, the fraction unbound turned out to be 0.08 in data set [13] and 0.06 in data set [25]. Also, the bioavailability in [14] came to 86%; in [24], 66%. Besides, the solubility thermodynamic in [15] turned out to be 97 µg/mL (≈ 388 µM). This molecule also gave a pKa in [17] of 3.5. Further, the Papp in data set [18] came out at 2.7 ×10⁻⁶ cm/s. For the same molecule, the Kp in data set [19] turned out to be 0.6; in data set [23] it was 6.6. In addition, the Emax in data set [3] is 26%; in data set [4], 24%. Further, the inhibition result with Rattus norvegicus was “Dose-dependent effect”.

The EC50 is the concentration needed to bring the measured effect to its halfway point. Low values mean greater potency, high ones weaker potency. For orientation: Emax means the maximal effect, on the per cent scale that the assay sets. Broadly, the Ki is a measure of affinity in units of concentration, obtained from inhibition or displacement. A high value points to weaker binding. By Cmax is commonly meant the highest concentration seen after dosing. For orientation: half-life means how long it takes for the measured level to halve. Low values mean fast loss, high ones slow loss. The clearance is the rate of elimination divided by the concentration. One may read the logD as lipophilicity at a set pH, counting ionised and neutral species. Read a low logD as a more hydrophilic compound. One may read the fraction unbound as free concentration divided by total concentration. A higher fraction unbound goes with much free substance. A word on the bioavailability: it is the share of a dose that reaches the circulation, judged against a reference dose that is usually intravenous. Low readings indicate poor availability, high ones good availability. By pKa is commonly meant the negative logarithm of the acid dissociation constant. The low end stands for a stronger acid or weaker base, the high end for a weaker acid or stronger base.
